# Experimental data collected from several papers.
# CYP3A4: Cytochrome P450 3A4 (CYP3A4, Homo sapiens, UniProt P08684)
# ALDH2: Aldehyde dehydrogenase, mitochondrial (ALDH2, Homo sapiens, UniProt P05091)
# CHRM1: Muscarinic acetylcholine receptor M1 (CHRM1, Homo sapiens, UniProt P11229)
# HDAC11: Histone deacetylase 11 (HDAC11, Homo sapiens, UniProt Q96DB2)
SMILES,target,test,setting,IC50 [µM]
Cn1ccc(-c2ccc(-c3cc(C(=O)O)cc4cc(-c5ccc(C(F)(F)F)cc5)ccc34)cc2)n1,CYP3A4,"enzyme activity, inhibitor",,10.8
COc1nc2ccc(Br)cc2cc1[C@@H](c1ccccc1)[C@@](O)(CCN(C)C)c1cccc2ccccc12,ALDH2,"enzyme activity, inhibitor, fluorescence",,< 10
O=C(CCNC(=O)CNC(=O)CC(c1ccccc1)(c1ccccc1)c1ccccc1)NC[C@H]1CCCN(Cc2ccc(F)cc2)C1,CHRM1,"ligand displacement, radioligand",cell membranes,13.9
COc1ccc(N(Cc2csc(-c3ccccc3)n2)C(=O)CCCCCC(=O)NO)cc1,HDAC11,"enzyme activity, inhibitor",,> 10
O=C(CCNC(=O)CNC(=O)CC(c1ccccc1)(c1ccccc1)c1ccccc1)NCC1CCN(Cc2ccc(F)cc2)CC1,CHRM1,"ligand displacement, radioligand",cell membranes,5.9
CCCN(CCC)S(=O)(=O)c1ccc(C(=O)O)cc1,"Taste receptor type 2 member 14 (TAS2R14, Homo sapiens, UniProt Q9NYV8)","inositol phosphate, antagonist, TR-FRET",,600
C=CCn1c(=O)c2cnc(Nc3ccc(N4CCN(C)CC4)cc3)nc2n1-c1ccc2c(n1)[C@@](O)(CC)CC2,CYP3A4,"enzyme activity, inhibitor",,7
O=C1Nc2ccccc2C12CC2c1cc(Cl)c(O)c(Cl)c1 (centres unmarked),ALDH2,"enzyme activity, inhibitor, fluorescence",,> 50
COc1ccc(N(Cc2nc(-c3ccc(F)cc3)cs2)C(=O)CCCCCC(=O)NO)cc1,HDAC11,"enzyme activity, inhibitor",,> 10
CCc1oc2ccccc2c1C(=O)c1cc(Br)c(O)c(Br)c1,"Solute carrier organic anion transporter family member 1B1 (SLCO1B1, Homo sapiens, UniProt Q9Y6L6)","transporter uptake, inhibitor, radiometric",oocytes,1.54
CN(C)CCC=C1c2ccccc2CCc2ccccc21,"Short transient receptor potential channel 5 (Mus musculus, UniProt Q9QX29)","ion current, inhibitor, patch clamp",,2.88
N=C(N)c1ccc2cc(OC(=O)c3ccc(N=C(N)N)cc3)ccc2c1,"Coagulation factor XII (F12, Homo sapiens, UniProt P00748)","enzyme activity, inhibitor",,0.0326
CN(C)C(=O)c1cc2cnc(Nc3ccc(-c4ccc5c(=O)cc(N6CCOCC6)oc5c4)cc3)nc2n1C1CCCC1,CYP3A4,"enzyme activity, inhibitor, fluorescence",pH 8,56.1
Nc1nc2c(s1)C(c1ccccc1Cl)CC(=O)N2 (centres unmarked),ALDH2,"enzyme activity, inhibitor, fluorescence",,< 10
Cc1cc2c(C(N)=O)c(N)n(-c3c(C)ccc(O)c3C)c2nc1C,"RAF proto-oncogene serine/threonine-protein kinase (RAF1, Homo sapiens, UniProt P04049, Y340D/Y341D)","enzyme activity, inhibitor, ADP detection",,0.0044
Nc1cnccc1Nc1ccc(Cl)c(Cl)c1,"Endonuclease III-like protein 1 (NTHL1, Homo sapiens, UniProt P78549)","enzyme activity, inhibitor",,> 100
CCc1cnn2c(NCc3ccc[n+]([O-])c3)cc(N3CCCC[C@H]3CCO)nc12,"Tyrosine-protein kinase JAK1 (JAK1, Homo sapiens, UniProt P23458)","enzyme activity, inhibitor, ELISA",,0.062
